In ChEMBL document CHEMBL5058577, “EUbOPEN Chemogenomics Library 2 (Multiplex)” (2022):

Tested on: Fibroblast
Test: Multiplex assay against human fibroblast
Assay type: toxicity, cell-based
Summary of the method: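 With compound added, live cells were imaged on a CQ1 microscope at 37°C and 5% CO2; staining with Hoechst33342, BioTracker Green Microtubule Cytoskeleton Dye, MitoTracker Red and Annexin V Alexa Fluor 680 had been done at seeding. The CellPathfinder machine-learning gating scheme split cells into Hoechst high-intensity objects or normal cells, normal cells into healthy, pyknosed or fragmented nuclei, and pyknosed cells into mitotic or apoptotic. The tubulin, mitochondrial-mass and membrane-permeability phenotypes are per cents of healthy-nucleus cells.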

[1] = 12 h, 1 µM, compound concentration 1 uM, replicate 1
[2] = 12 h, 1 µM, compound concentration 1 uM, replicate 2
[3] = 12 h, 10 µM, compound concentration 10 uM, replicate 1
[4] = 12 h, 10 µM, compound concentration 10 uM, replicate 2
[5] = 24 h, 1 µM, compound concentration 1 uM, replicate 1
[6] = 24 h, 1 µM, compound concentration 1 uM, replicate 2
[7] = 24 h, 10 µM, compound concentration 10 uM, replicate 1
[8] = 24 h, 10 µM, compound concentration 10 uM, replicate 2
[9] = 48 h, 1 µM, compound concentration 1 uM, replicate 1
[10] = 48 h, 1 µM, compound concentration 1 uM, replicate 2
[11] = 48 h, 10 µM, compound concentration 10 uM, replicate 1
[12] = 48 h, 10 µM, compound concentration 10 uM, replicate 2

## CN1CCN2c3ccccc3Cc3ccccc3C2C1.Cl (stereo unspecified) [MIANSERIN HYDROCHLORIDE]
[1]
  Population Apoptotic (%): 55%
  Population Fragmented Nuclei (%): 28%
  Population Healthy Nuclei (%): 56%
  Population Hoechst High Intensity Objects (%): 2%
  Population Membrane Permeable-Phenotype (%): 1%
  Population Mitochondria Different-Phenotype (%): 0%
  Population Mitotic Cells (%): 45%
  Population Normal (%): 97%
  Population Pyknosed Nuclei (%): 14%
  Population Tubulin-Different-Phenotype (%): 31%
  Total Cell Count: 138
[2]
  Population Apoptotic (%): 38%
  Population Fragmented Nuclei (%): 27%
  Population Healthy Nuclei (%): 50%
  Population Hoechst High Intensity Objects (%): 4%
  Population Membrane Permeable-Phenotype (%): 12%
  Population Mitochondria Different-Phenotype (%): 5%
  Population Mitotic Cells (%): 61%
  Population Normal (%): 95%
  Population Pyknosed Nuclei (%): 22%
  Population Tubulin-Different-Phenotype (%): 56%
  Total Cell Count: 119
[3]
  Population Apoptotic (%): 55%
  Population Fragmented Nuclei (%): 15%
  Population Healthy Nuclei (%): 68%
  Population Hoechst High Intensity Objects (%): 5%
  Population Membrane Permeable-Phenotype (%): 1%
  Population Mitochondria Different-Phenotype (%): 3%
  Population Mitotic Cells (%): 44%
  Population Normal (%): 94%
  Population Pyknosed Nuclei (%): 15%
  Population Tubulin-Different-Phenotype (%): 14%
  Total Cell Count: 126
[4]
  Population Apoptotic (%): 33%
  Population Fragmented Nuclei (%): 24%
  Population Healthy Nuclei (%): 48%
  Population Hoechst High Intensity Objects (%): 6%
  Population Membrane Permeable-Phenotype (%): 3%
  Population Mitochondria Different-Phenotype (%): 7%
  Population Mitotic Cells (%): 66%
  Population Normal (%): 93%
  Population Pyknosed Nuclei (%): 27%
  Population Tubulin-Different-Phenotype (%): 40%
  Total Cell Count: 116
[5]
  Population Apoptotic (%): 52%
  Population Fragmented Nuclei (%): 32%
  Population Healthy Nuclei (%): 55%
  Population Hoechst High Intensity Objects (%): 2%
  Population Membrane Permeable-Phenotype (%): 0%
  Population Mitochondria Different-Phenotype (%): 2%
  Population Mitotic Cells (%): 47%
  Population Normal (%): 97%
  Population Pyknosed Nuclei (%): 12%
  Population Tubulin-Different-Phenotype (%): 29%
  Total Cell Count: 143
[6]
  Population Apoptotic (%): 36%
  Population Fragmented Nuclei (%): 30%
  Population Healthy Nuclei (%): 50%
  Population Hoechst High Intensity Objects (%): 3%
  Population Membrane Permeable-Phenotype (%): 6%
  Population Mitochondria Different-Phenotype (%): 1%
  Population Mitotic Cells (%): 63%
  Population Normal (%): 96%
  Population Pyknosed Nuclei (%): 19%
  Population Tubulin-Different-Phenotype (%): 53%
  Total Cell Count: 119
[7]
  Population Apoptotic (%): 61%
  Population Fragmented Nuclei (%): 14%
  Population Healthy Nuclei (%): 73%
  Population Hoechst High Intensity Objects (%): 5%
  Population Membrane Permeable-Phenotype (%): 0%
  Population Mitochondria Different-Phenotype (%): 1%
  Population Mitotic Cells (%): 38%
  Population Normal (%): 95%
  Population Pyknosed Nuclei (%): 11%
  Population Tubulin-Different-Phenotype (%): 11%
  Total Cell Count: 120
[8]
  Population Apoptotic (%): 48%
  Population Fragmented Nuclei (%): 31%
  Population Healthy Nuclei (%): 47%
  Population Hoechst High Intensity Objects (%): 4%
  Population Membrane Permeable-Phenotype (%): 10%
  Population Mitochondria Different-Phenotype (%): 5%
  Population Mitotic Cells (%): 52%
  Population Pyknosed Nuclei (%): 20%
  Population Tubulin-Different-Phenotype (%): 53%
  Total Cell Count: 127
[9]
  Population Apoptotic (%): 78%
  Population Fragmented Nuclei (%): 35%
  Population Healthy Nuclei (%): 55%
  Population Hoechst High Intensity Objects (%): 2%
  Population Membrane Permeable-Phenotype (%): 0%
  Population Mitochondria Different-Phenotype (%): 2%
  Population Mitotic Cells (%): 21%
  Population Normal (%): 97%
  Population Pyknosed Nuclei (%): 9%
  Population Tubulin-Different-Phenotype (%): 35%
  Total Cell Count: 151
[10]
  Population Apoptotic (%): 46%
  Population Fragmented Nuclei (%): 36%
  Population Healthy Nuclei (%): 51%
  Population Hoechst High Intensity Objects (%): 3%
  Population Membrane Permeable-Phenotype (%): 3%
  Population Mitochondria Different-Phenotype (%): 10%
  Population Mitotic Cells (%): 53%
  Population Normal (%): 96%
  Population Pyknosed Nuclei (%): 11%
  Population Tubulin-Different-Phenotype (%): 50%
  Total Cell Count: 116
[11]
  Population Apoptotic (%): 57%
  Population Fragmented Nuclei (%): 15%
  Population Healthy Nuclei (%): 71%
  Population Hoechst High Intensity Objects (%): 5%
  Population Membrane Permeable-Phenotype (%): 0%
  Population Mitochondria Different-Phenotype (%): 2%
  Population Mitotic Cells (%): 42%
  Population Normal (%): 94%
  Population Pyknosed Nuclei (%): 12%
  Population Tubulin-Different-Phenotype (%): 16%
  Total Cell Count: 115
[12]
  Population Apoptotic (%): 38%
  Population Fragmented Nuclei (%): 29%
  Population Healthy Nuclei (%): 55%
  Population Hoechst High Intensity Objects (%): 3%
  Population Membrane Permeable-Phenotype (%): 10%
  Population Mitochondria Different-Phenotype (%): 1%
  Population Mitotic Cells (%): 61%
  Population Normal (%): 96%
  Population Pyknosed Nuclei (%): 14%
  Population Tubulin-Different-Phenotype (%): 37%
  Total Cell Count: 125
